Laboratory results taken from ChEMBL document CHEMBL1152800, “Aza-analogue dibenzepinone scaffolds as p38 mitogen-activated protein kinase inhibitors: design, synthesis, and biological data of inhibitors with improved physicochemical properties” (J Med Chem, 2009).
Values after ≈ are worked out from the molar mass of the structure shown.

What was measured:
[1] = molecular target: Mitogen-activated protein kinase 14 (Homo sapiens, UniProt Q16539); test: Inhibition of p38alpha MAPK by cell-free enzyme immunosorbent assay
[2] = Aqueous solubility in HCl/H2O at pH 1; type: physicochemical
[3] = Lipophilicity, CHI in methanol by fast-gradient HPLC; type: physicochemical
Method in brief: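 Chromatographic hydrophobicity index measured by fast-gradient reversed-phase HPLC with methanol as organic modifier. The index is calculated from the compound's retention time. It approximates the volume percentage of methanol needed for equal distribution of the compound between mobile and stationary phases.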

Chain of Mitogen-activated protein kinase 14 (Q16539 whole entry): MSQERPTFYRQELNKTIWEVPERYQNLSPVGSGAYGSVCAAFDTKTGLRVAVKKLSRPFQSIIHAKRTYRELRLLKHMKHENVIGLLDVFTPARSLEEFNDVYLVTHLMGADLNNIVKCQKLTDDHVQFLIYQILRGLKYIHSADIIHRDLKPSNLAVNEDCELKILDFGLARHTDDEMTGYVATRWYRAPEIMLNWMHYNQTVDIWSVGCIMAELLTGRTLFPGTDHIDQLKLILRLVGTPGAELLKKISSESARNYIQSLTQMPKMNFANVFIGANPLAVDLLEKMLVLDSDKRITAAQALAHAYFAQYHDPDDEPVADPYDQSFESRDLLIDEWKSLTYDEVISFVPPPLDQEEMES

Row | Compound | IC50 [1] | solubility [2] | CHI [3]
1 | Nc1ccccc1Nc1ccc2c(c1)CCc1ccccc1C2=O | – | < 10 µg/mL | 82.6%
2 | Nc1ccccc1Nc1ccc2c(c1)OCc1ccccc1C2=O | – | – | 75.2%
3 | Nc1ccccc1Nc1ccc2c(=O)c3cnccc3ccc2c1 | 1950 nM | – | 71.4%
4 | Nc1ccccc1Nc1ccc2c(c1)OCc1ncccc1C2=O | 2680 nM | – | 69%
5 | Nc1cc(F)ccc1Nc1ccc2c(c1)OCc1ncccc1C2=O | 2730 nM | – | 70.9%
6 | Nc1cc(F)ccc1Nc1ccc2c(c1)CCc1ncccc1C2=O | 1190 nM | – | 72.9%
7 | O=c1c2ccccc2ccc2cc(Nc3ccc(F)cc3F)ccc12 | 2530 nM | – | 88.7%

Results, then the compound that gave them:

Row | IC50 [1] | solubility [2] | CHI [3] | Compound
8 | 40 nM | – | – | Nc1cc(F)ccc1Nc1ccc2c(c1)OCc1ccccc1C2=O
9 | 130 nM | – | 82.8% | Nc1cc(F)ccc1Nc1ccc2c(c1)CCc1ccccc1C2=O
10 | 440 nM | – | 65.8% | Nc1ccccc1Nc1ccc2c(c1)CCc1cccnc1C2=O
11 | 1080 nM | – | 73.4% | Nc1ccccc1Nc1ccc2c(=O)c3cccnc3ccc2c1
12 | 330 nM | – | 82.9% | O=c1c2ccc(Nc3ccc(F)cc3F)cc2ccc2ncccc12
13 | 310 nM | 1200 µg/mL (≈ 3800 µM) | 73.9% | Nc1ccccc1Nc1ccc2c(c1)CCc1ncccc1C2=O
14 | 130 nM | < 10 µg/mL | 88.1% | O=C1c2ccccc2CCc2cc(Nc3ccc(F)cc3F)ccc21
15 | 240 nM | 486 µg/mL (≈ 1440 µM) | 81.2% | O=C1c2ccc(Nc3ccc(F)cc3F)cc2CCc2ncccc21
16 | 180 nM | – | 83.2% | O=C1c2ccc(Nc3ccc(F)cc3F)cc2OCc2ncccc21
